Screening data (PubChem)
F508del corr – CFTR F508del correction in bronchial cells; AID 720511; hit rate 0.36% among 350,000; CFBE cells, YFP halide quenching; stimulated with forskolin plus potentiator P3; % fluorescence drop versus neutral controls; activity (quench increase), % at 7.58 µM;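 active means mean added fluorescence quench of at least 8% versus neutral control, with both replicates also reaching 8%; inconclusive means only one of the mean or replicate conditions met; inactive means mean below 8% and not both replicates reaching 8%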;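 further: cells transiently co-express mutant CFTR-F508del with the halide-sensitive YFP; corrector assay measuring rescue of mutant channel to the surface after 24 h compound exposure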
ERAP1 inh – ERAP1 (human) enzyme inhibition; recombinant ERAP1, Leu-AMC fluorescence, 60 min; inhibition, % at 10.7 µM; hit rate 0.15% among 340,000;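 active means mean replicate inhibition of at least 30%, or all replicates individually reaching that 30% level; inactive means mean below 30% and not every replicate reaching it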
FGF22 binding – binders of recombinant human FGF22 by thermal shift. Q9HCT0. SYPRO orange fluorescence; percent of sucrose octasulfate shift, DMSO zero. activity (Tm shift, normalised), % at 9.99 µM. hit rate 1.5% among 340,000. AID 651658;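 active means mean Tm shift, scaled 0 neutral to 100 positive control, at about 1.3% or above, every replicate too, limit read from the data; inconclusive means no clear call, values can overlap the other calls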
DENV2 CPE – inhibitors of DENV2 cytopathic effect; DENV2-infected cells, cytopathic effect rescue, plate reader; CPE inhibition, % at 9.99 µM; hit rate 1.7% among 350,000; AID 651640; in the data active means CPE inhibition above about 20%, passing the limit was not always enough; inconclusive means no clear call, values can overlap the other calls; tested in BHK-21 cells
E-selectin induc – induces E-selectin expression in human endothelial cells; HUVEC E-selectin immunofluorescence imaging; normalized: neutral wells 0, TNF-alpha wells 100; activation, % at 7.58 µM; hit rate 0.37% among 260,000; AID 686992;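 active means mean E-selectin-positive cell signal at least 10% of the positive control, reached in at least 60% of replicates, without over 20% cell loss; inconclusive means no rule given, readout overlaps actives, possibly toxicity-flagged; inactive means the rest, including those meeting only one limit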
Target sequence (P16581 whole entry, looked up): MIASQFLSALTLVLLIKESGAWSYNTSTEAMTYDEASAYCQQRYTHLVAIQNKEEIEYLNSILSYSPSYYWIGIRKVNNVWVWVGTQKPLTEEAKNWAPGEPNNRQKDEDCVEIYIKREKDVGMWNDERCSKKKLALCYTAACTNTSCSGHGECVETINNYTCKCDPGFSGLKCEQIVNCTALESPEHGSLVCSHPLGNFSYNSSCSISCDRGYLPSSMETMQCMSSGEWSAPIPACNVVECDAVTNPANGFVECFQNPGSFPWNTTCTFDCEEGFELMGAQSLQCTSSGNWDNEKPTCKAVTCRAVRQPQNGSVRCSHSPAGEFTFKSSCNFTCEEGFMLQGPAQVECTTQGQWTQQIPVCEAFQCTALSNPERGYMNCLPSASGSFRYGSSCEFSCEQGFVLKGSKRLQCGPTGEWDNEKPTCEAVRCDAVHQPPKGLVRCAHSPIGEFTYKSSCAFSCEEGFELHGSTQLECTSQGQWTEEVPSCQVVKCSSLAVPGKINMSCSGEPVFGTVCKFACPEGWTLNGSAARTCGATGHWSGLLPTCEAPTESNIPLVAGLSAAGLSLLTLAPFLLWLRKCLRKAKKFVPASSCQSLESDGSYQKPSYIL
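Assay system: HUVEC, human umbilical vein endothelial cells / Amount: 3,000 HUVEC/well / Controls: TNF-alpha positive control, DMSO neutral control / Compound dosing: single concentration / Medium: EGM-2 over gelatin coat / Evaluation: percent E-selectin-positive cells / Signal: immunofluorescence imaging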
Each line names hits and unclear results; the compound was inactive in the other large screens. Shown are actives, neighbours in structure and some others; about 3.7% of the full set was active somewhere.

O=C(/C=C/c1ccco1)NC(=S)Nc1nc(-c2ccc(Cl)cc2)cs1	none (no result: F508del corr)
CCCC(=O)N(Cc1cc(=O)[nH]c2ccccc12)c1cccc(C)c1	DENV2 CPE 29
O=C(C[C@@H]1C[C@H]2c3cc(NC(=O)Nc4ccccc4F)ccc3O[C@H]2[C@H](CO)O1)NC1CCCC1	none
N#C[C@H]1[C@@H](c2ccccc2C2=CCCC2)[C@@H](CO)N1C(=O)C1CCOCC1	DENV2 CPE 36
N#C[C@@H]1[C@@H](c2ccccc2C2=CCCCC2)[C@@H](CO)N1C(=O)CN1CCOCC1	DENV2 CPE 30
CCCCc1c(O)nc2ccccn2c1=O	none
O=C([C@H]1[C@H](CO)[C@H]2Cn3c(cccc3=O)[C@H]2N1Cc1ccccc1)N1CCCCC1	none (no result: ERAP1 inh)
O=C(CC(F)(F)F)N1C[C@H]2[C@@H](c3ccccc31)[C@@H](CO)N2Cc1cccnc1	DENV2 CPE 27
COCC(=O)N1[C@H](C#N)[C@H](c2ccccc2-c2ccccc2)[C@@H]1CO	none
C[C@H](CO)N1C[C@H](C)[C@@H](CN(C)C(=O)C2CCCCC2)Oc2cc(C#CC(C)(C)O)ccc2S1(=O)=O	none
Cc1cccc(OCC(=O)NCC(=O)N/N=C/c2ccccc2)c1	FGF22 binding 43 (no result: E-selectin induc)
Cc1nnsc1SCCNC(=O)Nc1ccc(Cl)cc1	FGF22 binding 44
CCCN(C)C1CN(Cc2cn(Cc3ccc(OC)cc3)nn2)S(=O)(=O)C1 (stereo unspecified)	none (no result: ERAP1 inh)
C[C@@H]1CN([C@@H](C)CO)C(=O)c2cc(NC(=O)Nc3ccc(F)cc3)ccc2O[C@@H](C)CCCCO[C@H]1CN(C)C(=O)c1ccccc1	none
Cn1cc(Cl)c(C(=O)NC(=S)Nc2sc3c(c2C#N)CCCCC3)n1	FGF22 binding 52 (no result: E-selectin induc)
Cc1ccc(S(=O)(=O)N[C@@H]2CC[C@H](CC(=O)NC3CCCCC3)O[C@@H]2CO)cc1	none
Cc1c(N(C)C)c(=O)n(-c2ccccc2)n1C	DENV2 CPE 51.1 (no result: E-selectin induc)
C[C@H]1CN([C@@H](C)CO)C(=O)c2ccccc2-c2ccccc2CO[C@H]1CN(C)S(=O)(=O)c1ccc(C#N)cc1	none (no result: DENV2 CPE)
COc1ccc(-c2ccc([C@H]3[C@H](CO)N4CCCCN(C(=O)NC(C)C)C[C@@H]34)cc2)cc1	DENV2 CPE 40
O=C(C[C@@H]1CC[C@@H]2[C@H](COC[C@@H](O)CN2S(=O)(=O)c2ccc(F)cc2)O1)NCc1ccc(Cl)c(Cl)c1	DENV2 CPE 29
CC(=O)Nc1ccc(NC(=O)COc2cccc3c2OC(C)(C)C3)cc1	F508del corr 11.2
Cc1cccc(N(CC(=O)NC2CC2)S(=O)(=O)c2ccc(Cl)cc2)c1	DENV2 CPE 50
O=C(COc1cccc(Br)c1)N/N=C/C(=O)c1ccccc1	FGF22 binding 43 (no result: E-selectin induc)
Cc1ccc(NC(=O)CSCC(=O)Nc2ccc(S(=O)(=O)N3CCOCC3)cc2)cc1	none
C#CCNC(=O)C1=C[C@H](c2cn(C(C)=O)c3ccccc23)C[C@H](OCc2ccc(CO)cc2)O1	none
C[C@H](CO)N1C[C@H](C)[C@H](CN(C)Cc2ccc3c(c2)OCO3)Oc2c(NS(=O)(=O)c3ccc(F)cc3)cccc2C1=O	none
C[C@H](CO)N1C[C@H](C)[C@H](CN(C)S(=O)(=O)c2ccccc2)Oc2ccc(NC(=O)Nc3ccccc3)cc2C1=O	none
N[C@H]1CC[C@H](CCn2cc(-c3ccccn3)nn2)O[C@@H]1CO	none
C[C@H]1CN([C@@H](C)CO)S(=O)(=O)c2ccc(C#CC(C)(C)O)cc2O[C@@H]1CN(C)C(=O)C1CC1	none (no result: ERAP1 inh, FGF22 binding, DENV2 CPE)
COc1cc(CC(=O)OCn2nnc3ccccc3c2=O)cc(OC)c1OC	FGF22 binding 43.9 (no result: E-selectin induc)
O=C1NC(=Nc2ccccc2)S/C1=C\c1cccnc1	none (no result: E-selectin induc)
CC=Cc1ccc2n(c1=O)C[C@@H]1N[C@H]2[C@H](C(=O)NC2CCCCC2)[C@H]1CO (mixture of isomers)	none (no result: F508del corr)
C[C@@H]1CN([C@H](C)CO)C(=O)Cc2cc(NC(=O)CCCN(C)C)ccc2O[C@H]1CN(C)C(=O)Nc1ccc2c(c1)OCO2	none (no result: E-selectin induc)
COc1cccc(C(=O)N2C[C@@H]3[C@H](c4ccccc42)[C@H](CO)N3C(=O)c2ccc(F)cc2)c1	none
Cc1ccc(S(=O)(=O)N[C@H]2CC[C@@H](CCn3cc(C4CC4)nn3)O[C@H]2CO)cc1	none
COc1ccc2c3c([nH]c2c1)[C@@H](CO)NCC31CCN(Cc2ccc(F)cc2)CC1	DENV2 CPE 24 (no result: ERAP1 inh, FGF22 binding)
COc1cc(C(=O)Nc2ccccc2C(=O)Nc2ccccn2)cc(OC)c1OC	F508del corr 13 (no result: E-selectin induc)
Cc1ccc(NC(=O)CN2C(=O)N/C(=C/c3ccccc3OCc3cccc(C(=O)O)c3)C2=O)cc1	none (no result: FGF22 binding, E-selectin induc)
C[C@@H]1CCCCO[C@@H](CN(C)C(=O)c2ccccc2)[C@H](C)CN([C@H](C)CO)C(=O)c2cc(NC(=O)CCCN(C)C)ccc2O1	none (no result: ERAP1 inh, FGF22 binding, DENV2 CPE)
C[C@H]1CN([C@@H](C)CO)C(=O)c2cc(NC(=O)CCN3CCOCC3)ccc2O[C@H]1CN(C)Cc1ccc(C(F)(F)F)cc1	none
COc1ccc(S(=O)(=O)N(C)C[C@@H]2Oc3ccc(NC(=O)C4CCCCC4)cc3CC(=O)N([C@@H](C)CO)C[C@@H]2C)cc1	DENV2 CPE 28
Cn1c(SCC(=O)NC2CCS(=O)(=O)C2)nnc1-c1ccco1 (stereo unspecified)	none
O=C1c2ccccc2NC(c2ccc(Br)s2)N1O (stereo unspecified)	DENV2 CPE 53 (no result: E-selectin induc)
Cc1ccc(/C=N/NC(=O)c2n[nH]c3c2CCCC3)cc1	none
CCC(=O)N1CC2(C1)CN(C(=O)CC)[C@H](CO)c1[nH]c3cc(OC)ccc3c12	DENV2 CPE inconclusive
Cc1ccc2nc(-c3ccccc3)c(Cc3ccsc3)n2c1	none (no result: ERAP1 inh)
O=C(C[C@H]1C=C[C@@H](NC(=O)C2CCOCC2)[C@@H](CO)O1)NCc1ccncc1	none
CC(=O)c1ccc(N2CCc3ccccc3C2)c([N+](=O)[O-])c1	E-selectin induc 70 (no result: ERAP1 inh)
COC(=O)N(C)C[C@@H]1OCc2ccccc2-c2ccccc2C(=O)N([C@H](C)CO)C[C@H]1C	none
CNC(=O)C[C@H]1CC[C@@H]2[C@H](COC[C@@H](O)CN2C(=O)Nc2ccc3c(c2)OCO3)O1	DENV2 CPE 102
